A3A deaminase – APOBEC3A ssDNA deaminase inhibitors, primary screen, selectivity assay for APOBEC3G inhibitor project, biochemical, FAM/TAMRA oligo cleavage fluorescence | DNA dC->dU-editing enzyme APOBEC-3A (Homo sapiens), P31941 | inhibition, % at 20 µM | actives 0.41% (n = 330,000) | recombinant A3A, FAM/TAMRA ssDNA deamination fluorescence;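 active means at least 40% inhibition at 20 µM here, with at most 30% in a related deaminase screen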;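 further: plate controls were A3A with DMSO for no effect and wells lacking A3A enzyme for full effect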
pCIP destab – p/CIP-EGFP fusion destabilizers, primary screen, fluorescence, F442A cells; Q05BA5; 16 h; decrease of EGFP signal, % at 10 µM; actives 0.01% (n = 290,000);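 active means EGFP signal decrease of at least 30% at 10 µM or well 3 SD below plate mean, unless failing retest; inactive means the rest, including hits failing retest or dose response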
PHOSPHO1 block – PubChem AID 1565 | Phosphoethanolamine/phosphocholine phosphatase (Homo sapiens), Q8TCT1 | recombinant PHOSPHO1, absorbance phosphatase assay | inhibition, % at 13.3 µM | actives 1.1% (n = 290,000); in the data active means inhibition above about 60%
Tb MetRS inh – T. brucei MetRS inhibitors, primary screen, biochemical, luminescence | methionyl-tRNA synthetase (Trypanosoma brucei brucei) | purified T. brucei MetRS, ATP depletion, Kinase-Glo luminescence | inhibition, % at 11.9 µM | actives 0.4% (n = 360,000) | AID 624268, 2012;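 active means inhibition above a per-plate cutoff of the control wells' mean inhibition plus 3 SD, cut at about 5.5% in these data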;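 further: 0% = DMSO wells median and 100% = median of wells with control inhibitor compound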
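Material – parasite MetRS enzyme · Medium – HEPES-MgCl2-KCl buffer plus DTT, spermine, BSA, pyrophosphatase · Reagent – ATP, methionine and E. coli bulk tRNA substrates · Times – 15 min enzyme-compound preincubation, 2 h reaction, 10 min detection, 25 °C · Measured by – luminescence of leftover ATP · Evaluation – percent inhibition relative to median high and low control wells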
A3G deaminase – APOBEC3G DNA deaminase inhibitors, primary screen, biochemical, fluorescence, single-stranded DNA substrate, uHTS. recombinant A3G, ssDNA deamination FAM/TAMRA fluorescence. inhibition, % at 20 µM. actives 0.28% (n = 330,000). AID 493012, 2011;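 active means inhibition of at least 40% at 20 µM, with no more than 30% in the related APOBEC3A deaminase screen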;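 further: plate controls were DMSO wells with A3G for no effect and wells lacking A3G enzyme for full effect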
Target sequence (Q9HC16 whole entry, looked up): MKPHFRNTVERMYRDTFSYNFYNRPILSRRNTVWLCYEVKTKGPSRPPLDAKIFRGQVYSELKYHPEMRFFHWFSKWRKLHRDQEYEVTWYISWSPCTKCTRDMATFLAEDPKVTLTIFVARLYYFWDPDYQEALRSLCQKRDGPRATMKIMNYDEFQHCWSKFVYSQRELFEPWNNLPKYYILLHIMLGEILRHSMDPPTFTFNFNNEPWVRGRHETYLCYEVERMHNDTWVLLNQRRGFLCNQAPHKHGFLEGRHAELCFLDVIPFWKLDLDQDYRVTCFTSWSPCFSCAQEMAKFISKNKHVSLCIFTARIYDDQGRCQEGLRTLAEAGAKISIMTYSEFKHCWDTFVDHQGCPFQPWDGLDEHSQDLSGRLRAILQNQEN
Tb MetRS conf – T. brucei MetRS inhibitors, confirmation, biochemical, luminescence; shares compounds with Tb MetRS inh; T. brucei MetRS enzyme, luminescence (ATP depletion); inhibition, % at 11.9 µM; actives 93% (n = 1,400); AID 624412, 2012; in the data active means inhibition above about 7%
Jurkat tox – Jurkat T cell cytotoxicity, cytotoxicity control for T. brucei MetRS inhibitor project, luminescence, high throughput; inhibition, % at 8.3 µM; Jurkat cells viability, ATP luminescence; actives 12% (n = 1,400); AID 624413, 2012; shares compounds with Tb MetRS inh; in the data active means inhibition above about 15%;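 further: 0% = vehicle and 100% = reference inhibitor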
Tb MetRS inh FP – T. brucei MetRS inhibitors, orthogonal assay for T. brucei MetRS inhibitor project, biochemical, fluorescence polarization. shares compounds with Tb MetRS inh. purified T. brucei MetRS. inhibition, % at 11.9 µM. actives 44% (n = 1,400). AID 651607, 2012; in the data active means inhibition above about 17%;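 further: 0% = vehicle wells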
* marks the source's active call; other numbers are inactive results. Sampled rows, rich in hits. Any-hit rate of the full collection: about 1.8%.

`S=c1[nH]nc(-c2n[nH]c3c2CCC3)n1/N=C/C=C/c1ccco1` gave A3A deaminase 59, pCIP destab 1, PHOSPHO1 block -36, Tb MetRS inh 0 and A3G deaminase 51.
Screening O=C(Cc1cccc(Cl)c1)Nc1ccc(Br)cc1 returned A3A deaminase -1, pCIP destab -7, PHOSPHO1 block 1, Tb MetRS inh 40*, A3G deaminase -4, Tb MetRS conf 61*, Jurkat tox -1 and Tb MetRS inh FP 39*.
Screening Brc1cnc2nc(SCc3nc4ccccc4[nH]3)[nH]c2c1 returned A3A deaminase -5, pCIP destab -3, PHOSPHO1 block 38, Tb MetRS inh 57*, A3G deaminase -8, Tb MetRS conf 85*, Jurkat tox -2 and Tb MetRS inh FP 65*.
CC(C)(C)C(=O)Nc1c(Cl)cccc1OC(F)(F)F was read as A3A deaminase 1, pCIP destab 7, PHOSPHO1 block -41, Tb MetRS inh -1 and A3G deaminase -7.
CCn1c(CSCc2ccc(C)cc2)nnc1SCC(=O)NCc1ccccc1 was read as A3A deaminase -13, pCIP destab -16, PHOSPHO1 block -22, Tb MetRS inh -1 and A3G deaminase -7.
For Cc1[nH]c2ccccc2c1C(=O)C(=O)N1CC=C(c2ccccc2)CC1 the results were A3A deaminase 0, pCIP destab -19, PHOSPHO1 block 0, Tb MetRS inh 9.1*, A3G deaminase -3, Tb MetRS conf 13*, Jurkat tox 10 and Tb MetRS inh FP 1.
For CCc1ccc(C(=O)NNC(=S)Nc2ccc(S(N)(=O)=O)cc2)s1 the results were A3A deaminase -2, pCIP destab 0, PHOSPHO1 block 22, Tb MetRS inh 0 and A3G deaminase 0.
For COc1ccc(OCCC(=O)OCC(=O)Nc2ccc(Br)cc2)cc1 the results were A3A deaminase -2, pCIP destab 5, PHOSPHO1 block 10, Tb MetRS inh 17*, A3G deaminase -5, Tb MetRS conf 18*, Jurkat tox 3 and Tb MetRS inh FP 12.
Screening Cc1cc(C(=O)CSc2nnc(-c3cccnc3)n2-c2ccccc2F)c(C)n1C returned A3A deaminase 1, Tb MetRS inh 0 and A3G deaminase -5.
OC(c1ccc(Cl)c(F)c1)c1ncc(-c2ccc(Cl)cc2)[nH]1 (stereo not given) was read as Tb MetRS inh 5.8*, Tb MetRS conf 41*, Jurkat tox 8 and Tb MetRS inh FP 17.
For C[C@H](O)[C@@H]1C(=O)N2CCc3c([nH]c4ccccc34)[C@@H]2C[C@@H]1N(C)C(=O)Nc1cc(Cl)cc(Cl)c1 the results were Tb MetRS inh 71*, Tb MetRS conf 91*, Jurkat tox 18* and Tb MetRS inh FP 70*.
CCOc1ccc(C(=O)CCC(=O)N(CC)CC(=O)NCc2ccc(Cl)cc2)cc1 was read as A3A deaminase -3, pCIP destab 10, PHOSPHO1 block 24, Tb MetRS inh 0 and A3G deaminase -6.
`CC1(c2ccc(Cl)cc2)NC(=O)N(CC(=O)Nc2ccc(F)cc2)C1=O` (stereo not given) gave A3A deaminase 2, pCIP destab -29, PHOSPHO1 block 31, Tb MetRS inh -1 and A3G deaminase -10.
